Reference: ChEMBL document CHEMBL1139819, “Cyanopyridyl containing 1,4-dihydroindeno[1,2-c]pyrazoles as potent checkpoint kinase 1 inhibitors: improving oral biovailability” (Bioorg Med Chem Lett, 2007)

Experiments:
[1] = Antiproliferative activity against H1299 cells assessed as reduction in G2/M cell population by FACS assay; format: functional, cell-based; settings: Homo sapiens, NCI-H1299
Method in brief: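 Cell cycle analysis by FACS in H1299 cells. EC50 is the inhibitor concentration that halves the G2/M population induced by 500 nM doxorubicin (combo). It was also measured without doxorubicin (single).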

[2] = tested on: HeLa; experiment: Antiproliferative activity against HeLa cells assessed as […] by MTS assay; format: functional, cell-based; settings: Homo sapiens
Method in brief: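 MTS proliferation assay in HeLa cells. […] For the combination, the regression baseline was set to the inhibition given by 150 nM doxorubicin alone. The combo/single EC50 ratio indexes potentiation.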

[3] = molecular target: T1, Serine/threonine-protein kinase Chk1 (Homo sapiens, UniProt O14757); experiment: Inhibition of recombinant CHK1
T1 sequence (O14757 whole entry): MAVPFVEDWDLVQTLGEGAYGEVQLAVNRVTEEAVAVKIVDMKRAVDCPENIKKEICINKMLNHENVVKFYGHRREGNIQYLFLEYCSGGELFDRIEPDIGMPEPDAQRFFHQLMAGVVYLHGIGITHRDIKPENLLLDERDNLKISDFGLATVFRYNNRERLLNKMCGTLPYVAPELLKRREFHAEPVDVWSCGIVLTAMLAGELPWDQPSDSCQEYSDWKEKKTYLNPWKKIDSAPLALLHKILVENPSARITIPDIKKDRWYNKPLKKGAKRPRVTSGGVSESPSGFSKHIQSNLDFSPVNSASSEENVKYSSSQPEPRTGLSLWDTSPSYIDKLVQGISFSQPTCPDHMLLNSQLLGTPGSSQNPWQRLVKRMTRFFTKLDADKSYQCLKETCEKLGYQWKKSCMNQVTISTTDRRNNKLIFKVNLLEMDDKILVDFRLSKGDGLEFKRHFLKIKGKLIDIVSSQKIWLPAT
Method in brief: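 Substrate is 5 µM human biotinylated Cdc25c peptide. Buffer is 25 mM Hepes pH 7.4, 10 mM MgCl2, Triton X-100, 0.5 mM DTT. ATP at 5 µM plus 33P-ATP, with 2% DMSO. Run 30 min at room temperature, stopped with NaCl/EDTA, then 33P incorporation captured on a Flash Plate.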

[4] = Dissociation constant, pKa of the compound; format: physicochemical
[5] = AUC in mouse at 10 mg/kg, po; format: ADME, organism-based; design: dose 10 mg/kg, route oral; settings: plasma
Method in brief: (§1)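 Oral dosing in mice at 10 mg/kg. Plasma exposure read as AUC and Cmax.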

[6] = AUC in mouse at 10 mg/kg, ip; format: ADME, organism-based; design: dose 10 mg/kg, route intraperitoneal; settings: plasma
Method in brief: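 Mice dosed intraperitoneally at 10 mg/kg. Vehicle is 2.5% EtOH, 5% Tween 80, 25% PEG400 in PBS, or for some entries 10% NMP, 20% Solutol, 70% PBS. Plasma exposure is given as AUC.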

[7] = Volume of distribution in mouse at 3.0 mg/kg, iv; format: ADME, organism-based; design: dose 3 mg/kg, route intravenous; settings: in vivo
[8] = tested on: Mus musculus; experiment: AUC in mouse at 3.0 mg/kg, iv; format: ADME, organism-based, Plasma; design: dose 3 mg/kg, route intravenous; settings: in vivo
[9] = Cmax in mouse at 10 mg/kg, po; format: ADME, organism-based; design: dose 10 mg/kg, route oral; settings: in vivo; method in brief: as §1
[10] = Oral bioavailability in mouse at 10 mg/kg; format: ADME, organism-based; settings: in vivo
[11] = Half life in mouse at 3.0 mg/kg, iv; format: ADME, organism-based; design: dose 3 mg/kg, route intravenous; settings: in vivo
[12] = AUC in Nu/Nu mouse at 50 mg/kg/day, po in phosal; format: ADME, organism-based; design: route oral; settings: plasma
Method in brief: (§2)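 Oral dosing in Nu/Nu mice at 10, 25 or 50 mkd in one of two vehicles, NMP or Phosal.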

[13] = AUC in Nu/Nu mouse at 50 mg/kg/day, po in NMP; format: ADME, organism-based; design: route oral; settings: plasma; method in brief: as §2
[14] = AUC in Nu/Nu mouse at 25 mg/kg/day, po in phosal; format: ADME, organism-based; design: route oral; settings: plasma; method in brief: as §2
[15] = AUC in Nu/Nu mouse at 25 mg/kg/day, po in NMP; format: ADME, organism-based; design: route oral; settings: plasma; method in brief: as §2
[16] = AUC in Nu/Nu mouse at 10 mg/kg/day, po in NMP; format: ADME, organism-based; design: route oral; settings: plasma; method in brief: as §2
[17] = AUC in Nu/Nu mouse at 10 mg/kg/day, po in phosal; format: ADME, organism-based; design: route oral; settings: plasma; method in brief: as §2

| EC50 [2] [µM] | IC50 [3] [nM] | pKa [4] | AUC [6] [ng·h/mL] | SMILES | other results |
| --- | --- | --- | --- | --- | --- |
| > 59 | – | – | – | COc1cc2c(cc1OC)-c1n[nH]c(-c3ccc(-c4ccc(O)cc4)cc3)c1C2 | EC50 [1]: > 10 µM |
| – | 3.8 | – | – | COc1cc2c(cc1OCCN1CCOCC1)Cc1c(-c3ccc(C#N)nc3)n[nH]c1-2 | – |
| 5.4 | 0.92 | 9.1 | – | N#Cc1ccc(-c2n[nH]c3c2Cc2ccc(OCCCN4CCCOCC4)cc2-3)cn1 | AUC [5]: 31 ng·h/mL |
| 4 | 2.6 | 9.1 | – | N#Cc1ccc(-c2n[nH]c3c2Cc2ccc(OCCCN4CCCCC4)cc2-3)cn1 | – |
| – | 3.1 | – | 300 | COc1cc2c(cc1OCCO)Cc1c(-c3ccc(C#N)nc3)n[nH]c1-2 | – |
| – | 3 | – | 930 | COc1cc2c(cc1OCCN1CCOCC1)-c1[nH]nc(-c3ccc(C#N)nc3)c1C2 | – |
| 2.7 | 1 | 11 | – | N#Cc1ccc(-c2n[nH]c3c2Cc2ccc(OCCCC4CCNCC4)cc2-3)cn1 | – |
| > 59 | 3.2 | – | 2600 | N#Cc1ccc(-c2n[nH]c3c2Cc2ccc(OCCCN4CCOCC4)cc2-3)cn1 | Vd [7]: 7.6 L/kg; AUC [8]: 2 µg·h/mL; Cmax [9]: 660 nM; bioavailability [10]: 44%; half-life [11]: 84 min; AUC [5]: 3000 ng·h/mL |
| – | 1.1 | – | – | COc1cc2c(cc1OCCc1scnc1C)-c1[nH]nc(-c3ccc(C#N)nc3)c1C2 | – |
| > 59 | 52 | 1.6 | – | N#Cc1ccc(-c2n[nH]c3c2Cc2ccc(OCCCc4cccs4)cc2-3)cn1 | – |
| 7.6 | 6.4 | 3.3 | – | Cc1ncsc1CCOc1ccc2c(c1)-c1[nH]nc(-c3ccc(C#N)nc3)c1C2 | – |
| 8.1 | 1.4 | – | – | N#Cc1ccc(-c2n[nH]c3c2Cc2ccc(OCCCCCN4CCOCC4)cc2-3)cn1 | – |
| > 59 | 7 | – | – | N#Cc1ccc(-c2n[nH]c3c2Cc2ccc(NCCN4CCOCC4)cc2-3)cn1 | – |
| 33 | 16 | – | – | N#Cc1ccc(-c2n[nH]c3c2Cc2ccc(NC(=O)CCN4CCOCC4)cc2-3)cn1 | – |
| > 59 | – | 5.7 | 5700 | N#Cc1ccc(-c2n[nH]c3c2Cc2ccc(OCCN4CCOCC4)cc2-3)cn1 | – |
| 33 | 1.5 | 6.9 | 2200 | CC(=O)N1CCN(CCCCOc2ccc3c(c2)-c2[nH]nc(-c4ccc(C#N)nc4)c2C3)CC1 | – |
| 9.7 | 1.2 | – | – | N#Cc1ccc(-c2n[nH]c3c2Cc2ccc(CCCCN4CCOCC4)cc2-3)cn1 | – |
| > 59 | 6.4 | – | – | N#Cc1ccc(-c2n[nH]c3c2Cc2cc(OCCCN4CCOCC4)ccc2-3)cn1 | – |
| > 59 | 1.1 | 7.2 | – | N#Cc1ccc(-c2n[nH]c3c2Cc2ccc(OCCCn4ccnc4)cc2-3)cn1 | – |
| > 59 | – | – | – | COc1cc2c(cc1OC)-c1[nH]nc(-c3ccc(C#N)nc3)c1C2 | EC50 [1]: > 10 µM |
| 6.2 | 1.5 | 9.1 | – | CN1CCN(CCCOc2ccc3c(c2)-c2[nH]nc(-c4ccc(C#N)nc4)c2C3)CC1 | – |
| 21 | 0.75 | – | 10400 | N#Cc1ccc(-c2n[nH]c3c2Cc2ccc(OCCCCN4CCOCC4)cc2-3)cn1 | Vd [7]: 6.9 L/kg; AUC [8]: 2.1 µg·h/mL; Cmax [9]: 770 nM; bioavailability [10]: > 50%; AUC [12]: 32000 ng·h/mL; AUC [13]: 25000 ng·h/mL; half-life [11]: 84 min; AUC [14]: 15000 ng·h/mL; AUC [15]: 12000 ng·h/mL; AUC [16]: 6000 ng·h/mL; AUC [5]: > 3300 ng·h/mL; AUC [17]: 5000 ng·h/mL |
| > 59 | 6.5 | – | – | N#Cc1ccc(-c2n[nH]c3c2Cc2cc(OCCN4CCOCC4)ccc2-3)cn1 | – |
| – | 3.7 | – | 470 | COc1cc2c(cc1OCc1ccccn1)Cc1c(-c3ccc(C#N)nc3)n[nH]c1-2 | – |
| – | 2.5 | – | – | COc1cc2c(cc1OCCc1scnc1C)Cc1c(-c3ccc(C#N)nc3)n[nH]c1-2 | – |
| – | 2.6 | – | – | COc1cc2c(cc1OCCO)-c1[nH]nc(-c3ccc(C#N)nc3)c1C2 | – |
| 29 | 1.8 | 6.1 | 1700 | N#Cc1ccc(-c2n[nH]c3c2Cc2ccc(OCCOCCN4CCOCC4)cc2-3)cn1 | – |
| > 52 | 1 | 6.1 | 3000 | C[C@@H]1CN(CCCOc2ccc3c(c2)-c2[nH]nc(-c4ccc(C#N)nc4)c2C3)C[C@H](C)O1 | – |
